Laboratory results as given in article PMC4398655 (Bioorganic & medicinal chemistry, 2015).
“Also recorded” adds a separate entry of the source. Where two headings read alike, the source gives them in different places.

Legend:
[1] = test system: HCT-116 colon cancer cells; details: 10 μM for 72 h, relative percent cell viability only; cited from earlier work
[2] = test system: MCF-7 breast cancer cells; details: 10 μM for 72 h, relative percent cell viability only; cited from earlier work
[3] = test system: PC-3 prostate cancer cells; details: 10 μM for 72 h, relative percent cell viability only; cited from earlier work
[4] = test system: PC-3 prostate cancer cells; test: Morphological analysis by microscopy, PC-3; format: cell-based, human; details: 68 h
How it was run: (§1)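 Cells from the MTT setup, with and without test compound, were photographed at 68 h on an inverted microscope for each triplicate treatment. Images for the different concentrations were compared double-blind for cell size, shape and number.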

[5] = test system: HCT-116 colon cancer cells; test: Morphological analysis by microscopy, HCT-116; format: cell-based, human; details: 68 h
How it was run: as §1

[6] = test system: six human cancer cell lines (HCT-116, S1, DU-145, PC-3, MDA-MB-231, MCF-7); test: MTT cell cytotoxicity assay, panel of cancer cell lines; format: cell-based; details: for IC50: Homo sapiens
How it was run: (§2)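 Cell lines grown as adherent monolayers in DMEM with 10% FBS at 37°C, 5% CO2. Trypsinised cells seeded at 5×10^3 cells/well and exposed to test compound at 0.1 to 100 μM for 72 h. MTT (4 mg/ml) added for 4 h, formazan dissolved in DMSO, and absorbance read at 570 nm. IC50 derived from survival curves by the Bliss method. Mean±SD from at least three experiments, each in triplicate.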

[7] = test system: PC-3 prostate cancer cells; test: MTT cell cytotoxicity assay, PC-3; format: cell-based; details: Homo sapiens, 72 h, read-out: IC50 ± SD, PC3
How it was run: as §2

[8] = test system: ABCB1 (P-glycoprotein, MDR1); test: MTT cell cytotoxicity assay, ABCB1 overexpressing cells; format: cell-based; details: human, HEK293/ABCB1 cells (P-glycoprotein overexpressing)
[9] = test system: HEK293/pcDNA3.1 human primary embryonic kidney cells; test: MTT cell cytotoxicity assay, HEK293/pcDNA3.1; format: cell-based; details: HEK293, 72 h, read-out: IC50 ± SD, HEK 293/pcDNA.3.1
How it was run: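 Empty-vector-transfected HEK293 cells, grown adherent in DMEM + 10% FBS at 37°C, 5% CO2, were trypsinised and seeded at 5×10³ cells/well. Test compound was added at 0.1–100 μM for 72 h. MTT solution (4 mg/ml) was then added for 4 h, and formazan was dissolved in DMSO and read at 570 nm. IC50 was derived from survival curves by the Bliss method; mean±SD from ≥3 experiments, each in triplicate.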

[10] = read-out: mean IC50 values in all the cancer cell lines tested

CC(=O)/C=C(O)/C=C/c1ccc(O)c(O)c1 [VA-1, Hispolon]
activity against HCT-116 (previous study) [1]: active | activity against MCF-7 (previous study) [2]: active | activity against PC-3 (previous study) [3]: active

COc1cc(/C=C/C(=O)CC(C)=O)ccc1O [VA-2, hispolon methyl ether]
morphological analysis (cell number, cell size) ([4]; 1 μM): marked reduction of cell number; also recorded: significant reduction of cell number | morphological analysis (cell number, cell size) ([5]; 1 μM): marked reduction of cell number; also recorded: significant reduction of cell number | activity against HCT-116 (previous study) [1]: active | IC50 ([6]; read-out: observed mean IC50 values in colon and prostate cancer cell lines): 1.4 to 6.3 µM | activity against MCF-7 (previous study) [2]: active | activity against PC-3 (previous study) [3]: active

CC(=O)CC(=O)/C=C/c1ccc(O)cc1 [VA-3, dehydroxy hispolon]
activity against HCT-116 (previous study) [1]: active | activity against MCF-7 (previous study) [2]: active | activity against PC-3 (previous study) [3]: active

Cc1cc(/C=C/c2ccc(O)c(O)c2)on1 [VA-7]
IC50 [6, 10]: 3.3 to 10.7 µM

COc1ccc(/C=C/c2cc(C)n[nH]2)cc1 [VA-15, (E)-5-(4-methoxystyryl)-3-methyl-1H-Pyrazole]
IC50 [6, 10]: 3.3 to 10.7 µM

COc1cc(CCC(=O)CC(C)=O)ccc1O [VA-16]
IC50 [7]: > 100 µM | morphological characteristics ([4]; concentrations up to 100 μM): no significant change | morphological characteristics ([5]; concentrations up to 100 μM): no significant change | activity (inhibition of cell survival) in the tested concentration range ([6]; MTT, concentrations up to 100 μM): no significant activity

COc1ccc(CCC(=O)CC(C)=O)cc1 [VA-18, 6-(4-methoxyphenyl)hexane-2,4-dione]
IC50 at 72 h [8]: 51.2 ± 10.3 µM | IC50 [9]: 50.2 ± 8.9 µM
